In ChEMBL document CHEMBL1287651, “Synthesis and in vitro antibacterial activity of fluoroquinolone derivatives containing 3-(N'-alkoxycarbamimidoyl)-4-(alkoxyimino) pyrrolidines” (2010):

What was measured:
Format in all cases: functional
Staphylococcus aureus [1] = experiment: Antibacterial activity against Staphylococcus aureus ATCC […] after 18 to 24 hrs by twofold serial dilution method
Summary of the method: (§1)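 MIC determined by the standard twofold serial dilution method on agar media, screening against Gram-positive and Gram-negative strains. Levofloxacin and gemifloxacin were run alongside as reference drugs.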

Staphylococcus aureus [2] = experiment: Antibacterial activity against methicillin-resistant Staphylococcus aureus 08-1 after 18 to 24 hrs by twofold serial dilution method
Summary of the method: (§2)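 Standard twofold serial agar dilution method on agar media for MIC determination. Screened against representative Gram-positive and Gram-negative strains. Levofloxacin and GMFX served as control drugs.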

Staphylococcus aureus [3] = experiment: Antibacterial activity against methicillin-sensitive Staphylococcus aureus 08-2 after 18 to 24 hrs by twofold serial dilution method; summary of the method: as §2
[4] = test system: Staphylococcus epidermidis; experiment: Antibacterial activity against methicillin-resistant Staphylococcus epidermidis 09-2 after 18 to 24 hrs by twofold serial dilution method; summary of the method: as §2
[5] = test system: Staphylococcus epidermidis; experiment: Antibacterial activity against methicillin-resistant Staphylococcus epidermidis 09-3 after 18 to 24 hrs by twofold serial dilution method; summary of the method: as §2
[6] = test system: Staphylococcus epidermidis; experiment: Antibacterial activity against methicillin-resistant Staphylococcus epidermidis 09-4 after 18 to 24 hrs by twofold serial dilution method; summary of the method: as §2
[7] = test system: Staphylococcus epidermidis; experiment: Antibacterial activity against methicillin-sensitive Staphylococcus epidermidis 09-3 after 18 to 24 hrs by twofold serial dilution method; summary of the method: as §2
[8] = test system: Staphylococcus epidermidis; experiment: Antibacterial activity against methicillin-sensitive Staphylococcus epidermidis 09-6 after 18 to 24 hrs by twofold serial dilution method; summary of the method: as §2
Streptococcus pneumoniae [9] = experiment: Antibacterial activity against Streptococcus pneumoniae 08-2 after 18 to 24 hrs by twofold serial dilution method; summary of the method: as §1
Streptococcus pneumoniae [10] = experiment: Antibacterial activity against Streptococcus pneumoniae 08-4 after 18 to 24 hrs by twofold serial dilution method; summary of the method: as §1
Enterococcus faecium [11] = experiment: Antibacterial activity against Enterococcus faecium 08-2 after 18 to 24 hrs by twofold serial dilution method; summary of the method: as §1
Enterococcus faecium [12] = experiment: Antibacterial activity against Enterococcus faecium 08-7 after 18 to 24 hrs by twofold serial dilution method; summary of the method: as §1
Enterococcus faecalis [13] = experiment: Antibacterial activity against Enterococcus faecalis 08-10 after 18 to 24 hrs by twofold serial dilution method; summary of the method: as §1
Enterococcus faecalis [14] = experiment: Antibacterial activity against Enterococcus faecalis 08-12 after 18 to 24 hrs by twofold serial dilution method; summary of the method: as §1
Escherichia coli [15] = experiment: Antibacterial activity against Escherichia coli ATCC 25922 after 18 to 24 hrs by twofold serial dilution method; summary of the method: as §1
Escherichia coli [16] = experiment: Antibacterial activity against Escherichia coli 08-21 after 18 to 24 hrs by twofold serial dilution method; summary of the method: as §1
Escherichia coli [17] = experiment: Antibacterial activity against Escherichia coli 08-22 after 18 to 24 hrs by twofold serial dilution method; summary of the method: as §1
Klebsiella pneumoniae [18] = experiment: Antibacterial activity against Klebsiella pneumoniae 09-21 after 18 to 24 hrs by twofold serial dilution method; summary of the method: as §1
Klebsiella pneumoniae [19] = experiment: Antibacterial activity against Klebsiella pneumoniae 09-22 after 18 to 24 hrs by twofold serial dilution method; summary of the method: as §1
Klebsiella pneumoniae [20] = experiment: Antibacterial activity against Klebsiella pneumoniae 09-23 after 18 to 24 hrs by twofold serial dilution method; summary of the method: as §1
Pseudomonas aeruginosa [21] = experiment: Antibacterial activity against Pseudomonas aeruginosa ATCC 27853 after 18 to 24 hrs by twofold serial dilution method; summary of the method: as §1
Pseudomonas aeruginosa [22] = experiment: Antibacterial activity against Pseudomonas aeruginosa 09-32 after 18 to 24 hrs by twofold serial dilution method; summary of the method: as §1
Pseudomonas aeruginosa [23] = experiment: Antibacterial activity against Pseudomonas aeruginosa 09-33 after 18 to 24 hrs by twofold serial dilution method; summary of the method: as §1
Pseudomonas aeruginosa [24] = experiment: Antibacterial activity against Pseudomonas aeruginosa 09-34 after 18 to 24 hrs by twofold serial dilution method; summary of the method: as §1
Pseudomonas aeruginosa [25] = experiment: Antibacterial activity against Pseudomonas aeruginosa 09-35 after 18 to 24 hrs by twofold serial dilution method; summary of the method: as §1

Measured: MIC

CCO/N=C1\CN(c2c(F)cc3c(=O)c(C(=O)O)cn4c3c2OC[C@@H]4C)CC1/C(N)=N\OC (stereo not given in full)
128 µg/mL: Escherichia coli [15]
0.25 µg/mL: Staphylococcus aureus [1] | Staphylococcus aureus [2] | Staphylococcus aureus [3] | [4] | [6] | [7] | Streptococcus pneumoniae [10]
0.125 µg/mL: [5]
1 µg/mL: Klebsiella pneumoniae [19]
0.5 µg/mL: [8] | Enterococcus faecalis [13]
> 128 µg/mL: Streptococcus pneumoniae [9] | Enterococcus faecium [11] | Enterococcus faecium [12] | Enterococcus faecalis [14] | Escherichia coli [16] | Escherichia coli [17] | Klebsiella pneumoniae [18] | Klebsiella pneumoniae [20] | Pseudomonas aeruginosa [21] | Pseudomonas aeruginosa [22] | Pseudomonas aeruginosa [23] | Pseudomonas aeruginosa [24] | Pseudomonas aeruginosa [25]

CO/N=C1\CN(c2nc3c(cc2F)c(=O)c(C(=O)O)cn3-c2ccc(F)cc2F)CC1/C(N)=N\OC (stereo not given)
0.5 µg/mL: Staphylococcus aureus [1] | [4] | [7]
16 µg/mL: Streptococcus pneumoniae [9]
0.25 µg/mL: Staphylococcus aureus [2] | Staphylococcus aureus [3] | [5] | [6] | [8] | Streptococcus pneumoniae [10]
> 128 µg/mL: Enterococcus faecium [11] | Enterococcus faecium [12] | Enterococcus faecalis [13] | Enterococcus faecalis [14] | Escherichia coli [16] | Escherichia coli [17] | Klebsiella pneumoniae [18] | Klebsiella pneumoniae [20] | Pseudomonas aeruginosa [23] | Pseudomonas aeruginosa [24]
1 µg/mL: Klebsiella pneumoniae [19]
128 µg/mL: Escherichia coli [15] | Pseudomonas aeruginosa [21] | Pseudomonas aeruginosa [22] | Pseudomonas aeruginosa [25]

CCO/N=C1\CN(c2nc3c(cc2F)c(=O)c(C(=O)O)cn3C2CC2)CC1/C(N)=N\OC (stereo not given)
1 µg/mL: Klebsiella pneumoniae [19]
0.5 µg/mL: Staphylococcus aureus [1]
0.25 µg/mL: Staphylococcus aureus [2] | Staphylococcus aureus [3] | [6] | [7] | [8] | Streptococcus pneumoniae [10]
64 µg/mL: Pseudomonas aeruginosa [21] | Pseudomonas aeruginosa [22] | Pseudomonas aeruginosa [25]
0.125 µg/mL: [5]
> 128 µg/mL: Enterococcus faecium [11] | Enterococcus faecium [12] | Enterococcus faecalis [13] | Enterococcus faecalis [14] | Escherichia coli [15] | Escherichia coli [16] | Escherichia coli [17] | Klebsiella pneumoniae [18] | Klebsiella pneumoniae [20] | Pseudomonas aeruginosa [23] | Pseudomonas aeruginosa [24]
128 µg/mL: [4] | Streptococcus pneumoniae [9]

CCO/N=C1\CN(c2c(F)cc3c(=O)c(C(=O)O)cn(C4CC4)c3c2OC)CC1/C(N)=N\O (stereo not given)
64 µg/mL: Pseudomonas aeruginosa [22] | Pseudomonas aeruginosa [25]
128 µg/mL: Escherichia coli [15]
1 µg/mL: Streptococcus pneumoniae [9] | Streptococcus pneumoniae [10]
4 µg/mL: Klebsiella pneumoniae [19]
0.25 µg/mL: Staphylococcus aureus [1] | Staphylococcus aureus [2] | Staphylococcus aureus [3] | [5] | [7] | [8]
32 µg/mL: Pseudomonas aeruginosa [21]
> 128 µg/mL: Enterococcus faecium [11] | Enterococcus faecium [12] | Enterococcus faecalis [13] | Enterococcus faecalis [14] | Escherichia coli [16] | Escherichia coli [17] | Klebsiella pneumoniae [18] | Klebsiella pneumoniae [20] | Pseudomonas aeruginosa [23] | Pseudomonas aeruginosa [24]
0.5 µg/mL: [4] | [6]
